{"source": "paper PMC9049676", "about": "(RSC Advances, 2020)", "type_in_all_cases": "cell-based, human", "key": {"[1]": {"system": "Hep-G2", "assay": "MTT cytotoxicity assay, Hep-G2", "conditions": "read-out: IC50 Hep-G2, cells treated for 24 h", "in_short": "(§1)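 Tumour lines and the normal liver line HL-7702 came from the Shanghai Cell Bank. Cells were cultured in RPMI 1640 or DMEM with 10% FBS and 1% streptomycin at 37 °C, 5% CO2. Cells were exposed to test compounds, and viability was read by MTT reduction to derive IC50. Cisplatin was run as reference control.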"}, "[2]": {"system": "NCI-H460", "assay": "MTT cytotoxicity assay, NCI-H460", "conditions": "read-out: IC50 NCI-H460, cells treated for 24 h", "in_short": "as §1"}, "[3]": {"system": "T24", "assay": "MTT cytotoxicity assay, T24", "conditions": "read-out: IC50 T24, cells treated for 24 h", "in_short": "as §1"}, "[4]": {"system": "HL-7702", "assay": "MTT cytotoxicity assay, normal liver cell line HL-7702", "conditions": "read-out: IC50 HL-7702, cells treated for 24 h", "in_short": "as §1"}}, "data": [{"smiles": "N.N.[Cl][Pt][Cl]", "note": "[Cisplatin]", "values": [{"measurement": "IC50", "setting": "[1]", "result": "19.6 ± 1.39", "unit": "µM"}, {"measurement": "IC50", "setting": "[2]", "result": "11.7 ± 2.26", "unit": "µM"}, {"measurement": "IC50", "setting": "[3]", "result": "22.9 ± 0.93", "unit": "µM"}, {"measurement": "IC50", "setting": "[4]", "result": "13.4 ± 1.56", "unit": "µM"}]}]}
